Here are results for 22 compounds from ChEMBL document CHEMBL1153817, “New resorcinol-anandamide "hybrids" as potent cannabinoid receptor ligands endowed with antinociceptive activity in vivo” (J Med Chem, 2009).

Broadly, the IC50 is the point on the concentration scale where inhibition reaches its midpoint.

The target of test [1] is T1, Cannabinoid receptor 1 (Homo sapiens, UniProt P21554). Briefly: Displacement of [3H]CP-55940 form human CB1 receptor expressed in HEK cells at 10 uM. Conditions: HEK293. Type of test: cell-based.
T1 sequence (P21554 whole entry): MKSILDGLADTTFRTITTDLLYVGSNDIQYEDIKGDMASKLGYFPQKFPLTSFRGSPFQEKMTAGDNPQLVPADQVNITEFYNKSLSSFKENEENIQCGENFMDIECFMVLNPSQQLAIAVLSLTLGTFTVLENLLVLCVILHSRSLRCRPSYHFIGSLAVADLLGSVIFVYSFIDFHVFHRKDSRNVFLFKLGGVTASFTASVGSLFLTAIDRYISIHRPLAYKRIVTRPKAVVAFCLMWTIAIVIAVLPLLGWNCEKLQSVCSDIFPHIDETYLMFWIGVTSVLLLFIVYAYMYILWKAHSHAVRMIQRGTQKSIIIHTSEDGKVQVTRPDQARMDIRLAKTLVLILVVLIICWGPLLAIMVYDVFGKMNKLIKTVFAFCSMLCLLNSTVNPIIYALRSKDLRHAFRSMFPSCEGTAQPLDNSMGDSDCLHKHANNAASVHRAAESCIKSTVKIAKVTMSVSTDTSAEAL
Test [2] deals with T2, Cannabinoid receptor 2 (Homo sapiens, UniProt P34972). The test can be described thus: Displacement of [3H]CP-55940 form human CB2 receptor expressed in HEK cells at 10 uM. Type of test: cell-based. As to conditions: HEK293.
T2 sequence (P34972 whole entry): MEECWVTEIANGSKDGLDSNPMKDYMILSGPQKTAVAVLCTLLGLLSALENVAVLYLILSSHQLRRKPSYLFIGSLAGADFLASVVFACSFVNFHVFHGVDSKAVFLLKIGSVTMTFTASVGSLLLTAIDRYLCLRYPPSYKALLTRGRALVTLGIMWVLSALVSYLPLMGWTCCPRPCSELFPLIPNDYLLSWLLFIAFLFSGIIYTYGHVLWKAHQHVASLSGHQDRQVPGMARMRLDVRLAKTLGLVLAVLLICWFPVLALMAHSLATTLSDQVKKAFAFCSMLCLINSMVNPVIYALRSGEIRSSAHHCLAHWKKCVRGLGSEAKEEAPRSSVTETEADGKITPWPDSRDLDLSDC
Test [3] deals with T2, Cannabinoid receptor 2. Briefly: Binding affinity to human recombinant CB2 receptor expressed in african green monkey COS cells by radioligand binding assay. Type of test: cell-based.
Test [4] relates to COS. Briefly: Selectivity index, ratio of Ki for human CB2 receptor to Ki for human CB1 receptor expressed in african green monkey COS cells. Type of test: cell-based. The method in brief:
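Ki at COS-expressed human CB1 and CB2 each from [3H]CP-55,940 displacement (0.14 nM for CB1), IC50 converted via Cheng-Prusoff, mean of 3 experiments; index taken as ratio of the two Ki values.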

In test [5] the target is T1, Cannabinoid receptor 1. Briefly: Binding affinity to human recombinant CB1 receptor expressed in african green monkey COS cells by radioligand binding assay. Type of test: cell-based.
Test [6] concerns Mus musculus. Briefly: Antinociceptive activity against formalin-induced paw pain in mouse at 1 mg/kg, ip pretreated 15 mins before formalin challenge assessed after 30 to 45 mins in presence of CB1 receptor-antagonist rimonabant. Type of test: functional, organism-based. Also noted: dose 1 mg/kg. In short, it runs like this: (§1)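 Formalin (1.25% in saline, 30 µL) injected into dorsal hind paw; mice randomised, n = 8-10 per group, one treatment each. Test drug given ip in 10% DMSO/saline 15 min pre-formalin; rimonabant or AM630 (1 mg/kg ip) given 5 min before test drug. Lifting, licking, shaking, flinching timed per 5 min over 60 min; one-way ANOVA with Bonferroni.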

In test [7] the test system is Mus musculus. Briefly: Antinociceptive activity against formalin-induced paw pain in mouse at 1 mg/kg, ip pretreated 15 mins before formalin challenge assessed after 30 to 45 mins in presence of CB2 receptor-antagonist AM630. Type of test: functional, organism-based. More on the design: dose 1 mg/kg. The method in brief: as §1
Test [8] relates to Mus musculus. The test can be described thus: Antinociceptive activity against formalin-induced paw pain in mouse at 1 mg/kg, ip pretreated 15 mins before formalin challenge assessed after 30 to 45 mins. Type of test: functional, organism-based. Also noted: dose 1 mg/kg. In short, it runs like this:
as §1

Test [9] deals with T3, Cannabinoid receptor 2 (Rattus norvegicus, UniProt Q9QZN9).
T3 sequence (Q9QZN9 whole entry): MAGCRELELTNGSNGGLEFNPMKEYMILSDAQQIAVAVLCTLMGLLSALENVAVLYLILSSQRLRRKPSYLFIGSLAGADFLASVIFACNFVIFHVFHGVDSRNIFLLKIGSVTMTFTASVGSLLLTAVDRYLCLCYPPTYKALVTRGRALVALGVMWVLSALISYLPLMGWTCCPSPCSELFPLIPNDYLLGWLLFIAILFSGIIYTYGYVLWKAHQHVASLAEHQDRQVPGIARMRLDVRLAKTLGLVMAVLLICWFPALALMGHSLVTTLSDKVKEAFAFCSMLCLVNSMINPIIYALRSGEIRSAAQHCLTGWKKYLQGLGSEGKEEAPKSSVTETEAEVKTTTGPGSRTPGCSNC
The test can be described thus: Binding affinity to CB2 receptor in rat brain membrane. Type of test: cell membranes.

Test [10] addresses T3, Cannabinoid receptor 2. Briefly: Binding affinity to CB2 receptor in rat spleen membrane. Type of test: cell membranes.
The target of test [11] is T4, Cannabinoid receptor 1 (Rattus norvegicus, UniProt P20272). Briefly: Binding affinity to CB1 receptor in rat spleen membrane. Type of test: cell membranes.
T4 sequence (P20272 whole entry): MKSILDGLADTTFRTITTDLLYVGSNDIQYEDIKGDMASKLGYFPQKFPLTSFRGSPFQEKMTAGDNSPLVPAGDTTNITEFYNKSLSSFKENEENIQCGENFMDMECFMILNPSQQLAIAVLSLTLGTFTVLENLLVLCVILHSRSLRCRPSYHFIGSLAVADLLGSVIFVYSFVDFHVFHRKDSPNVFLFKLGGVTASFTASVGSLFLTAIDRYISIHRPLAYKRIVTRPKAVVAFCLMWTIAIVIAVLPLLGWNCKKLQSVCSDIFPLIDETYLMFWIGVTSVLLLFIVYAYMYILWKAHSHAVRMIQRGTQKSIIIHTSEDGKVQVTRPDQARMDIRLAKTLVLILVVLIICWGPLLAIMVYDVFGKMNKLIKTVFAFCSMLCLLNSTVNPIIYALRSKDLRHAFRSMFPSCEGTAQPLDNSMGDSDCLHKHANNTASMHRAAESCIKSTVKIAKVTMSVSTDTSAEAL
Test [12] addresses T4, Cannabinoid receptor 1. Briefly: Binding affinity to CB1 receptor in rat brain membrane. Type of test: cell membranes.

The structures appear in SMILES notation. The source made the active and inactive calls. The calls are words filed in the database; no cut-off is given here. Where only a bound is given, the exact number is not on record here.

`CCCCCCCOc1cc(O)cc(OCCCCCCCCCCC(=O)NC2CC2)c1`: the Activity in test [1] and in test [2] was more than 50% throughout. Further, the Ki in test [3] (read-out: Ki) turned out to be 210 nM; in test [5] (read-out: Ki), 2220 nM. Also, the Ratio Ki in test [4] worked out at 10600 nM.
For `CCCCCCC(C)(C)c1cc(O)cc(OCCCCCCCCCCCC(=O)NCC2CC2)c1`, the Activity in test [1] and in test [2] was more than 50% each time. The Ki in [3] (read-out: Ki) came to 600 nM; in test [5] (read-out: Ki), 5400 nM. Further, the Ratio Ki in test [4] came out at 9000 nM.
As for `CCCCCCC(C)(C)c1cc(O)cc(OCCCCCCCC(=O)NCCO)c1`, the Activity in test [1] and in test [2] was more than 50% in each case. For the same compound, the Ki turned out to be 160 nM in test [3] (read-out: Ki) and 56 nM in test [5] (read-out: Ki). Further, the Ratio Ki in test [4] stood at 400 nM.
For `CCCCCCC(C)(C)c1cc(O)cc(OCCCCCCCCCCCC(=O)NCCO)c1`, the Activity in test [1] and in test [2] was more than 50% each time. Moreover, the Ki worked out at 80 nM in test [3] (read-out: Ki) and 820 nM in test [5] (read-out: Ki). Further, the Ratio Ki in test [4] came out at 10300 nM.
With `CCCCCCCOc1cc(O)cc(OCCCCCCCCCCC(=O)NCCO)c1`, the Activity in test [1] and in [2] was more than 50% each time. Further, the values for the Ki in test [3] (read-out: Ki) and in test [5] (read-out: Ki) were 2420 nM and 3070 nM, respectively. Besides, the Ratio Ki in test [4] worked out at 1300 nM.
As to `CCCCCCC(C)(C)c1cc(O)cc(OCCCCCCCCCCC(=O)NCC2CC2)c1`, the Activity in test [1] and in test [2] was more than 50% throughout. Further, the Ki in test [3] (read-out: Ki) was 35 nM; in test [5] (read-out: Ki), 1000 nM. Besides, the Ratio Ki in [4] was found to be 28600 nM.
Regarding `CC(C)CCOc1cc(O)cc(OCCCCCCCCCCC(=O)NCCO)c1`, the Activity in test [1] and in test [2] was more than 50% each time. The Ki is 570 nM in [3] (read-out: Ki) and 2880 nM in test [5] (read-out: Ki). In addition, the Ratio Ki in test [4] worked out at 5100 nM.
As to `CC(C)CCOc1cc(O)cc(OCCCCCCCCCCC(=O)NCC2CC2)c1`, the Activity in [1] and in [2] was more than 50% each time. The Ki in test [3] (read-out: Ki) is 200 nM; in test [5] (read-out: Ki), 2300 nM. In test [4], the Ratio Ki is 11500 nM.
As to `CCCCOc1cc(O)cc(OCCCCCCCCCCC(=O)NCCO)c1`, the Activity in test [1] and in test [2] was more than 50% each time. Besides, the results for the Ki in [3] (read-out: Ki) and in test [5] (read-out: Ki) were 1620 nM and 2410 nM, respectively. In [4], the Ratio Ki is 1500 nM.
`CCCCCCC(C)(C)c1cc(O)cc(OCCCCCCCC(=O)NC2CC2)c1`: the Activity in test [1] and in test [2] was more than 50% each time. Moreover, the Ki in test [3] (read-out: Ki) turned out to be 7.9 nM; in [5] (read-out: Ki), 5.6 nM. Also, the outcome in test [6] and in test [7] was inactive. Further, in [8], the result was Active. For the same compound, the Ratio Ki in test [4] came out at 700 nM.
For `CCCCCCC(C)(C)c1cc(O)cc(OCCCCCCCCCCCC(=O)NC2CC2)c1`, the Activity in [1] and in test [2] was more than 50% in each case. Besides, the Ki in [3] (read-out: Ki) is 20 nM; in [5] (read-out: Ki), 170 nM. Further, in test [4], the Ratio Ki was found to be 8500 nM.
As for `CCCCCCC(C)(C)c1cc(O)cc(OCCCCCCCCCCC(=O)NCc2ccc(O)c(OC)c2)c1`, the Activity in [1] and in [2] was more than 50% each time. Besides, the Ki in [3] (read-out: Ki) is 510 nM; in [5] (read-out: Ki) it was 2820 nM. For the same compound, the Ratio Ki in test [4] was 5500 nM.
Regarding `CCCCCCC(C)(C)c1cc(O)cc(OCCCCCCCC(=O)NCC2CC2)c1`, the Activity in test [1] and in test [2] was more than 50% each time. Moreover, the Ki in [3] (read-out: Ki) came out at 34 nM; in test [5] (read-out: Ki), 100 nM. For the same compound, the Ratio Ki in test [4] stood at 2900 nM.
On to `O=C(CCCCCCCCCCOc1cc(O)cc(O)c1)NCC1CC1`, for which the IC50 in test [9], in test [10], in test [11] and in [12] was more than 10000 nM in each case. For the same compound, the Activity in test [1] and in test [2] was more than 50% in each case. For the same compound, the Ki entry in [3] (cos) was “Not Active”; in [3] (read-out: pKi (converted)) it was 10000 nM; in test [5] (cos), “Not Active”; in test [5] (read-out: pKi (converted)), 10000 nM.
`CCCCOc1cc(O)cc(OCCCCCCCCCCC(=O)NC2CC2)c1`: the Activity in test [1] and in [2] was more than 50% in each case. The Ki in test [3] (read-out: Ki) amounted to 120 nM; in test [5] (read-out: Ki), 280 nM. In test [4], the Ratio Ki came out at 2300 nM.
As for `CCCCCc1cc(O)cc(OCCCCCCCCCCC(=O)NC2CC2)c1`, in test [4], the Ratio Ki stood at 400 nM.
With `CCCCCCC(C)(C)c1cc(O)cc(OCCCCCCCCCCC(=O)NC2CC2)c1`, the Activity in test [1] and in [2] was more than 50% throughout. For the same compound, the figures for the Ki in [3] (read-out: Ki) and in [5] (read-out: Ki) were 7.9 nM and 21 nM, respectively. The Ratio Ki in [4] came out at 2700 nM.
For `CCCCCCC(C)(C)c1cc(O)cc(OCCCCCCCCCCC(=O)NCCO)c1`, the Activity in test [1] and in test [2] was more than 50% in each case. Also, the values for the Ki in test [3] (read-out: Ki) and in test [5] (read-out: Ki) were 30 nM and 310 nM, respectively. Besides, the Ratio Ki in [4] was determined as 10300 nM.
As to `O=C(CCCCCCCCCCOc1cc(O)cc(O)c1)NCCO`, the IC50 in [9], in [10], in test [11] and in [12] was more than 10000 nM throughout. For the same compound, the Activity in test [1] and in [2] was more than 50% throughout. Further, the Ki entry was “Not Active” in test [3] (cos), 10000 nM in test [3] (read-out: pKi (converted)), “Not Active” in test [5] (cos) and 10000 nM in [5] (read-out: pKi (converted)).
Take `CCCCCCC(C)(C)c1cc(O)cc(OCCCCCCCCCCC(=O)NCCc2ccc(O)c(O)c2)c1`: the Activity in [1] and in test [2] was more than 50% in each case. For the same compound, the Ki turned out to be 5000 nM in test [3] (read-out: Ki) and 3400 nM in [5] (read-out: Ki). In addition, the Ratio Ki in test [4] came to 700 nM.
For `CC(C)CCOc1cc(O)cc(OCCCCCCCCCCC(=O)NC2CC2)c1`, the Activity in test [1] and in test [2] was more than 50% each time. For the same compound, the Ki came out at 130 nM in test [3] (read-out: Ki) and 220 nM in test [5] (read-out: Ki). For the same compound, the Ratio Ki in test [4] came out at 1700 nM.
Take `O=C(CCCCCCCCCCOc1cc(O)cc(O)c1)NC1CC1`: the IC50 in [9], in test [10], in test [11] and in test [12] was more than 10000 nM throughout. The Activity in [1] and in [2] was more than 50% in each case. The Ki entry in test [3] (cos) is “Not Active”; in [3] (read-out: pKi (converted)) it was 10000 nM; in [5] (cos), “Not Active”; in [5] (read-out: pKi (converted)), 10000 nM.
